Data set [1] in a line: Antitumor activity against human LNCaP-FGC cells after 72 hrs by MTT assay. Format: functional, cell-based. The conditions noted are these: LNCaP-Clone-FGC. Summed up:
(§1)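 Cells seeded in 96-well plates; compounds added 24 h after seeding and left on for 72 h. Viable cells read spectrophotometrically after MTS tetrazolium staining, with dye conversion taken as proportional to live cells. IC50 for each cell line derived from dose–response curves.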

For the next data set, the system named is CCRF-CEM. Description: Antitumor activity against human CCRF-CEM cells after 72 hrs by MTT assay. Type of data set: functional, cell-based. An outline of the steps: as §1
For orientation: Tetrazolium assays rely on reduction of a dye to a coloured formazan, in cell work by metabolically active cells.

The next data set relates to MDA-MB-231. Description: Antitumor activity against human MDA-MB-231 cells after 72 hrs by MTT assay. Format: functional, cell-based. The conditions noted are these: MDA-MB-231, 72 h. An outline of the steps:
as §1

The test system of a further data set is SHP77. Description: Antitumor activity against human SHP77 cells after 72 hrs by MTT assay. Format: functional, cell-based. The conditions noted are these: SHP77, 72 h. An outline of the steps:
as §1

For a further data set, the system named is PC-3. Description: Antitumor activity against human PC3 cells after 72 hrs by MTT assay. Type of data set: functional, cell-based. The conditions noted are these: PC-3, 72 h. Summed up:
as §1

In another data set the test system is HCT-116. Description: Antitumor activity against human HCT116 cells after 72 hrs by MTT assay. Type of data set: functional, cell-based. The conditions noted are these: HCT-116, 72 h. Summed up: as §1
The next data set deals with DU-145. Description: Antitumor activity against human Du145 cells after 72 hrs by MTT assay. Type of data set: functional, cell-based. The following applies: DU-145, 72 h. An outline of the steps:
as §1

The next data set deals with DU-4475. Kind of data set: Antitumor activity against human DU4475 cells after 72 hrs by MTT assay. Format: functional, cell-based. The following applies: DU-4475, 72 h.
The next data set has as its system MDA-MB-468. Description: Antitumor activity against human MDA-MB-468 cells after 72 hrs by MTT assay. The conditions noted are these: MDA-MB-468, 72 h. Type of data set: functional, cell-based. Summed up:
as §1

The nature of data set [2]: Antitumor activity against human A2780/DDP-S cells after 72 hrs by MTT assay. Format: functional, cell-based. The following applies: A2780, 72 h. An outline of the steps:
as §1

The test system of the next data set is NCI-H446. Description: Antitumor activity against human NCI-H446 cells after 72 hrs by MTT assay. Type of data set: functional, cell-based. The conditions noted are these: NCI-H446, 72 h. An outline of the steps:
as §1

The test system of the next data set is BT-549. Kind of data set: Antitumor activity against human BT549 cells after 72 hrs by MTT assay. The conditions noted are these: BT-549, 72 h. Type of data set: functional, cell-based. Summed up: as §1
The test system of the next data set is Rotifers. Kind of data set: Toxicity against Rotifers assessed as feeding at 10 ppm after 45 mins by injestion toxicity assay. Type of data set: organism-based. The following applies: rotifera, in vivo, 0.75 h.
Data set [3] deals with Lindra thalassiae. Description: Antifungal activity against Lindra thalassiae ATCC 56663 after 6 days. Type of data set: functional, organism-based. The following applies: Lindriella thalassiae, ATCC 56663, 144 h. Summed up:
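Growth inhibition of marine fungal pathogen Lindra thalassiae ATCC 56663. IC50 derived from dose–response curves.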

Data set [4] has as its system Lindra thalassiae. Description: Antifungal activity against Lindra thalassiae ATCC 56663 at 0.67 mg/mL after 6 days. Format: functional, Lindriella thalassiae.

By IC50 is commonly meant the midpoint of a concentration-inhibition curve. As for `CC(C)=CC(=O)C[C@@H](C)[C@H]1CC[C@@]2(C)[C@@H]3CC[C@H]4[C@](C)(COS(=O)(=O)[O-])[C@@H](OS(=O)(=O)[O-])CC[C@@]45C[C@@]35CC[C@]12C.[Na+].[Na+]`, the IC50 (in data set [1]; with CCRF-CEM; in the data set on MDA-MB-231; in the data set on SHP77; in the data set on PC-3; with HCT-116) was 31 µM in each case. Moreover, the concentration for half-maximal inhibition (IC50) (with DU-145; with DU-4475; in the data set with MDA-MB-468; in [2]; in the data set with NCI-H446; with BT-549) was 31 µM throughout. Besides, the Activity in the data set with Rotifers was 9%.

Take `CC(C)C[C@H](O)C[C@@H](C)[C@H]1CC[C@@]2(C)[C@@H]3CC[C@H]4[C@](C)(COS(=O)(=O)[O-])[C@@H](OS(=O)(=O)[O-])CC[C@@]45C[C@@]35CC[C@]12C.[Na+].[Na+]`: the IC50 in [1] came out at 31 µM; in the data set on CCRF-CEM, 31 µM; with MDA-MB-231, 31 µM; with SHP77, 31 µM; in the data set with PC-3 it was 31 µM; in the data set with Lindra thalassiae [3], 26 µM. Also, the IC50 (with HCT-116; with DU-145; in the data set with DU-4475; with MDA-MB-468; in data set [2]; with NCI-H446) was 31 µM in each case. Moreover, in the data set with BT-549, the IC50 came to 31 µM. In addition, the results for the Activity with Lindra thalassiae [4] and with Rotifers were 670 µg/mL and 9%, respectively.

In the data set with Lindra thalassiae [3], `CC(C)C[C@H](O)C[C@@H](C)[C@H]1CC[C@@]2(C)[C@@H]3CC[C@H]4[C@](C)(COS(=O)(=O)O)[C@@H](O)CC[C@@]45C[C@@]35CC[C@]12C` had an IC50 of 55 µM.

On to `CC(C)CC(=O)C[C@@H](C)[C@H]1CC[C@@]2(C)C3=C(CC[C@]12C)[C@@]1(C)CC[C@H](OS(=O)(=O)[O-])[C@@](C)(COS(=O)(=O)[O-])[C@@H]1CC3.[Na+].[Na+]`, for which the IC50 (in data set [1]; in the data set with CCRF-CEM; in the data set with MDA-MB-231; with SHP77; in the data set on PC-3; with HCT-116) was 31 µM each time. Moreover, the IC50 (in the data set with DU-145; with DU-4475; with MDA-MB-468; in [2]; in the data set with NCI-H446; with BT-549) was 31 µM each time. The Activity with Rotifers came out at 9%.

On to `CC(C)=CC(=O)C[C@@H](C)[C@H]1CC[C@@]2(C)[C@@H]3CC[C@H]4[C@](C)(CO)[C@@H](OS(=O)(=O)[O-])CC[C@@]45C[C@@]35CC[C@]12C.[Na+]`, for which the concentration for half-maximal inhibition (IC50) (in data set [1]; in the data set on CCRF-CEM; with MDA-MB-231; with SHP77; with PC-3; in the data set on HCT-116) was 6 µM throughout. The IC50 (in the data set on DU-145; in the data set with DU-4475; in the data set on MDA-MB-468; in [2]; in the data set with NCI-H446; in the data set on BT-549) was 6 µM throughout. Besides, the Activity in the data set on Rotifers turned out to be 9%.

As for `CC(C)=CC(=O)C[C@@H](C)[C@H]1CC[C@@]2(C)[C@@H]3CC[C@H]4[C@](C)(COS(=O)(=O)[O-])[C@@H](O)CC[C@@]45C[C@@]35CC[C@]12C.[Na+]`, the IC50 (in data set [1]; in the data set on CCRF-CEM; with MDA-MB-231; in the data set on SHP77; in the data set on PC-3; in the data set on HCT-116) was 6 µM throughout. In addition, the IC50 (in the data set on DU-145; with DU-4475; with MDA-MB-468; in data set [2]; in the data set on NCI-H446; in the data set on BT-549) was 6 µM throughout. Besides, in the data set on Rotifers, the Activity was found to be 9%.

`CC(C)CC(=O)C[C@@H](C)[C@H]1CC[C@@]2(C)[C@@H]3CC[C@H]4[C@](C)(COS(=O)(=O)[O-])[C@@H](OS(=O)(=O)[O-])CC[C@@]45C[C@@]35CC[C@]12C.[Na+].[Na+]`: the IC50 (in [1]; in the data set with CCRF-CEM; in the data set with MDA-MB-231; in the data set on SHP77; in the data set on PC-3; with HCT-116) was 31 µM in each case. Besides, the 50% inhibitory concentration (IC50) (with DU-145; in the data set with DU-4475; with MDA-MB-468; in [2]; with NCI-H446; in the data set on BT-549) was 31 µM in each case. In addition, in the data set on Rotifers, the Activity was 9%.

As to `CC(C)C[C@H](O)C[C@@H](C)[C@H]1CC[C@@]2(C)[C@@H]3CC[C@H]4[C@](C)(CO)[C@@H](OS(=O)(=O)O)CC[C@@]45C[C@@]35CC[C@]12C`, the IC50 in the data set on Lindra thalassiae [3] is 30 µM.

Consider `CC(C)=CC(=O)C[C@@H](C)[C@H]1CC[C@@]2(C)[C@@H]3CC[C@H]4[C@](C)(CO)[C@@H](O)CC[C@@]45C[C@@]35CC[C@]12C`, for which the IC50 (in [1]; in the data set with CCRF-CEM; with MDA-MB-231; with SHP77; with PC-3; in the data set on HCT-116) was 6 µM in each case. Also, the IC50 (with DU-145; with DU-4475; in the data set on MDA-MB-468; in data set [2]; with NCI-H446; in the data set with BT-549) was 6 µM each time. In addition, the Activity in the data set with Rotifers is on record as 9%.
